Results: ChEMBL document CHEMBL1806465, “Synthesis and biological evaluation of 4-nitro-substituted 1,3-diaryltriazenes as a novel class of potent antitumor agents” (Eur J Med Chem, 2011)
pIC50: −log10 of the molar value. Values after ≈ are worked out from the molar mass of the structure shown. Active and inactive are the calls of the source. The rule behind the calls is not given here.

Assays:
L1210 = assay: Cytotoxicity against mouse L1210 cells at 32 uM; format: functional
HeLa = assay: Cytotoxicity against human HeLa cells after 72 hrs by MTT assay; format: functional, cell-based
[1] = Solubility of the compound in DMSO; format: physicochemical
[2] = Solubility of the compound in water; format: physicochemical; settings: buffer
[3] = Stability of the compound in DMSO after 26.25 hrs by LC/MS/MS analysis in presence of 10% FBS; format: physicochemical; settings: cattle; for remaining at 26.25 h: DMSO with 10% FBS, read-out: Stability; for Stability: 26.25 h
Nucleic Acid = assay: Binding affinity to calf thymus DNA assessed as change in melting temperature at compound to DNA ratio of 0.3; format: nucleic-acid assay; settings: Bos taurus
In short: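 ct-DNA sonicated, filtered, in Na-cacodylate buffer pH 7, I = 0.05 mol dm-3, 2 x 10^-5 mol dm-3 (as phosphate, ε260 = 6600); compound/DNA ratio 0.3. Absorbance at 260 nm followed versus temperature, compound absorbance subtracted, curves normalized. Tm taken from first-derivative maximum, confirmed by tangent method; ΔTm = Tm(complex) − Tm(free DNA), mean of ≥2 runs, error ±0.5 °C.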

solubility [1] [µM]	SMILES	pIC50 (HeLa)	further results
–	CC(=O)NCC(=O)O.N=C(N)c1ccc(/N=N/Nc2ccc(C(=N)N)cc2)cc1 [DIMINAZEN ACETURATE]	3.74	Activity (L1210): 50%
74.6 (≈ 25 µg/mL)	Clc1ccc(/N=N/Nc2ccc(Cl)c(Cl)c2)cc1Cl	–	–
–	O=C(c1cccc(C(F)(F)F)c1)N(/N=N/c1ccc([N+](=O)[O-])cc1Br)c1ccc([N+](=O)[O-])cc1Br	5.95	–
–	O=C(c1ccccc1C(F)(F)F)N(/N=N/c1ccc([N+](=O)[O-])cc1Cl)c1ccc([N+](=O)[O-])cc1Cl	4.98	–
–	O=C(c1cccc(F)c1)N(/N=N/c1ccc([N+](=O)[O-])cc1Cl)c1ccc([N+](=O)[O-])cc1Cl	5.60	–
214 (≈ 50 µg/mL)	Fc1cccc(/N=N/Nc2cccc(F)c2)c1	–	Activity (HeLa): inactive
–	O=C(c1ccccc1F)N(/N=N/c1ccc([N+](=O)[O-])cc1Cl)c1ccc([N+](=O)[O-])cc1Cl	5.63	–
–	O=C(CCl)N(/N=N/c1ccc([N+](=O)[O-])cc1C(F)(F)F)c1ccc([N+](=O)[O-])cc1C(F)(F)F	6.10	–
28.1 (≈ 16.6 µg/mL)	COc1ccc(/C=C/C(=O)N(/N=N/c2cc(C(F)(F)F)ccc2Cl)c2cc(C(F)(F)F)ccc2Cl)cc1OC	–	Activity (HeLa): inactive
–	O=C(c1cccc(C(F)(F)F)c1)N(/N=N/c1ccc([N+](=O)[O-])cc1Cl)c1ccc([N+](=O)[O-])cc1Cl	5.93	–
–	O=C(c1ccccc1F)N(/N=N/c1ccc([N+](=O)[O-])cc1C(F)(F)F)c1ccc([N+](=O)[O-])cc1C(F)(F)F	6.10	–
–	O=C(CCl)N(/N=N/c1ccc([N+](=O)[O-])cc1Cl)c1ccc([N+](=O)[O-])cc1Cl	6.26	–
–	COC(=O)N(/N=N/c1ccc([N+](=O)[O-])cc1Cl)c1ccc([N+](=O)[O-])cc1Cl	6.01	–
–	O=[N+]([O-])c1ccc(/N=N/Nc2ccc([N+](=O)[O-])cc2F)c(F)c1	–	solubility [2]: Insoluble
–	O=C(c1ccc(F)cc1)N(/N=N/c1ccc([N+](=O)[O-])cc1C(F)(F)F)c1ccc([N+](=O)[O-])cc1C(F)(F)F	6.00	–
–	CC(=O)OCC(=O)N(/N=N/c1ccc([N+](=O)[O-])cc1Cl)c1ccc([N+](=O)[O-])cc1Cl	6.46	–
–	CCOC(=O)CC(=O)N(/N=N/c1ccc([N+](=O)[O-])cc1C(F)(F)F)c1ccc([N+](=O)[O-])cc1C(F)(F)F	6.52	–
–	O=C(c1ccccc1)N(/N=N/c1ccc([N+](=O)[O-])cc1Cl)c1ccc([N+](=O)[O-])cc1Cl	6.23	remaining at 26.25 h [3]: 9%
–	O=C(c1cccc(F)c1)N(/N=N/c1ccc([N+](=O)[O-])cc1C(F)(F)F)c1ccc([N+](=O)[O-])cc1C(F)(F)F	6.06	–
16.8 (≈ 10.4 µg/mL)	COc1cc(/C=C/C(=O)N(/N=N/c2ccc(Cl)c(C(F)(F)F)c2)c2ccc(Cl)c(C(F)(F)F)c2)ccc1OC(C)=O	–	Activity (HeLa): inactive
–	CC(=O)Oc1ccc(/C=C/C(=O)N(/N=N/c2ccc(Cl)c(C(F)(F)F)c2)c2ccc(Cl)c(C(F)(F)F)c2)cc1OC(C)=O	4.37	–
–	O=C(c1ccccc1)N(/N=N/c1ccc([N+](=O)[O-])cc1C(F)(F)F)c1ccc([N+](=O)[O-])cc1C(F)(F)F	6.22	remaining at 26.25 h [3]: 63%
37.3 (≈ 12.5 µg/mL)	Clc1ccc(Cl)c(/N=N/Nc2cc(Cl)ccc2Cl)c1	–	Activity (HeLa): inactive
84.4 (≈ 50 µg/mL)	COc1ccc(/C=C/C(=O)N(/N=N/c2cc(C(F)(F)F)ccc2Cl)c2cc(C(F)(F)F)ccc2Cl)c(OC)c1	–	Activity (HeLa): inactive
–	O=C(c1ccccc1C(F)(F)F)N(/N=N/c1ccc([N+](=O)[O-])cc1Br)c1ccc([N+](=O)[O-])cc1Br	4.87	–

solubility [1] [µM]	SMILES	pIC50 (HeLa)	further results
–	O=[N+]([O-])c1ccc(/N=N/Nc2ccc([N+](=O)[O-])cc2)cc1	–	Activity (HeLa): inactive
43.5 (≈ 12.5 µg/mL)	O=[N+]([O-])c1ccc(N=NNc2ccc([N+](=O)[O-])cc2)cc1	–	–
41.3 (≈ 16.7 µg/mL)	Clc1cc(Cl)c(/N=N/Nc2cc(Cl)c(Cl)cc2Cl)cc1Cl	–	Activity (HeLa): inactive
–	O=C(c1ccc(C(F)(F)F)cc1)N(/N=N/c1ccc([N+](=O)[O-])cc1Cl)c1ccc([N+](=O)[O-])cc1Cl	5.97	–
–	O=C(c1ccccc1C(F)(F)F)N(/N=N/c1ccc([N+](=O)[O-])cc1C(F)(F)F)c1ccc([N+](=O)[O-])cc1C(F)(F)F	5.27	–
–	O=[N+]([O-])c1ccc(/N=N/Nc2ccc([N+](=O)[O-])cc2C(F)(F)F)c(C(F)(F)F)c1	–	Stability [3]: Stable; solubility [2]: Insoluble
62.2 (≈ 25 µg/mL)	FC(F)(F)c1cc(Cl)ccc1/N=N/Nc1ccc(Cl)cc1C(F)(F)F	–	Activity (HeLa): inactive
–	O=C(c1ccccc1F)N(/N=N/c1ccc([N+](=O)[O-])cc1Br)c1ccc([N+](=O)[O-])cc1Br	5.92	–
–	CC(=O)N(/N=N/c1ccc([N+](=O)[O-])cc1)c1ccc([N+](=O)[O-])cc1	4.20	–
–	CC(=O)OCC(=O)N(/N=N/c1ccc([N+](=O)[O-])cc1Br)c1ccc([N+](=O)[O-])cc1Br	6.31	–
–	O=C(c1cccc(C(F)(F)F)c1)N(/N=N/c1ccc([N+](=O)[O-])cc1C(F)(F)F)c1ccc([N+](=O)[O-])cc1C(F)(F)F	6.12	–
–	O=C(c1ccc(F)cc1)N(/N=N/c1ccc([N+](=O)[O-])cc1Br)c1ccc([N+](=O)[O-])cc1Br	6.24	–
–	O=C(c1ccccc1)N(/N=N/c1ccc([N+](=O)[O-])cc1Br)c1ccc([N+](=O)[O-])cc1Br	5.82	–
–	CC(=O)N(/N=N/c1ccc(Cl)c(C(F)(F)F)c1)c1ccc(Cl)c(C(F)(F)F)c1	4.30	–
186 (≈ 50 µg/mL)	Fc1ccc(/N=N/Nc2ccc(F)c(F)c2)cc1F	–	Activity (HeLa): inactive
24.1 (≈ 14.3 µg/mL)	COc1cc(/C=C/C(=O)N(/N=N/c2cc(C(F)(F)F)ccc2Cl)c2cc(C(F)(F)F)ccc2Cl)cc(OC)c1	–	Activity (HeLa): inactive
–	O=C(c1ccc(C(F)(F)F)cc1)N(/N=N/c1ccc([N+](=O)[O-])cc1C(F)(F)F)c1ccc([N+](=O)[O-])cc1C(F)(F)F	6.16	–
186 (≈ 50 µg/mL)	Fc1ccc(/N=N/Nc2ccc(F)cc2F)c(F)c1	–	Activity (HeLa): inactive
40.3 (≈ 25 µg/mL)	COc1cc(/C=C/C(=O)N(/N=N/c2cc(C(F)(F)F)ccc2Cl)c2cc(C(F)(F)F)ccc2Cl)ccc1OC(C)=O	–	Activity (HeLa): inactive
–	O=[N+]([O-])c1ccc(/N=N/Nc2ccc([N+](=O)[O-])cc2Cl)c(Cl)c1	5.52	Stability [3]: Stable; Activity (Nucleic Acid): inactive; solubility [2]: Insoluble
52.1 (≈ 25 µg/mL)	CC(=O)Oc1ccc(/C=C/C(=O)N(/N=N/c2cccc(F)c2)c2cccc(F)c2)cc1OC(C)=O	–	Activity (HeLa): inactive
–	O=[N+]([O-])c1ccc(/N=N/Nc2ccc([N+](=O)[O-])cc2Br)c(Br)c1	6.03	solubility [2]: Insoluble
182 (≈ 50 µg/mL)	CC(=O)N(/N=N/c1cccc(F)c1)c1cccc(F)c1	–	Activity (HeLa): inactive
–	CC(=O)N(/N=N/c1ccc([N+](=O)[O-])cc1C(F)(F)F)c1ccc([N+](=O)[O-])cc1C(F)(F)F	–	remaining at 26.25 h [3]: 51%
–	O=C(Cc1ccccc1)N(/N=N/c1ccc([N+](=O)[O-])cc1Cl)c1ccc([N+](=O)[O-])cc1Cl	6.28	–
